Broadly, the inhibition in vivo is how much of the control response was suppressed. A high value points to a response far below the control. Broadly, the logD is the decadic logarithm of the distribution of all forms, ionised or not, between an organic phase and buffer at a given pH. Lower therefore signals a more hydrophilic compound. In general, pA2 refers to the negative logarithm of the molar antagonist concentration that doubles the agonist concentration needed for the same response. High values mean higher antagonist potency, low ones lower antagonist potency.

The values below come from ChEMBL document CHEMBL1121744, “Synthesis and antihypertensive activity of a series of 8-substituted 1-oxa-3,8-diazaspiro[4.5]decan-2-ones” (J Med Chem, 1981).

Where only a bound is given, the exact number is not on record here.

The test system of data set [1] is Canis familiaris. The data set can be described thus: Percent inhibition of the pressor responses to 7.5 ug/kg iv phenylephrine in pentobarbital-anesthetized dogs for a dose of 1 mg/kg. It is filed as functional. As to conditions: Canis lupus familiaris. The method, boiled down: (§1)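 Pentobarbital-anesthetized dogs (35 mg/kg iv) with femoral arterial pressure recording. Epinephrine (1 μg/kg), norepinephrine (0.75 μg/kg) and phenylephrine (7.5 μg/kg) iv challenges were given about every 10 min before and after rising iv test doses, which were spaced 90 min apart. Value is % inhibition of the pressor response.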

A short description of data set [2]: Distribution coefficient between 1-Octanol and phosphate buffer at pH7.4. It is filed as physicochemical. The note with it: 1-octanol/phosphate buffer, pH 7.4. The method, boiled down: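 Octanol/buffer distribution measured at pH 7.4 in phosphate with sodium chloride. Either HPLC (0.004 M) or shake flask.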
The test system of data set [3] is Rattus norvegicus. The data set can be described thus: The antihypertensive activity as percentage fall in systolic blood pressure in spontaneously hypertensive rats after a period of 1 hr for a dose of […]. Type of data set: functional, Artery. Summed up: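 Male Okamoto-Aoki SHR, trained, in groups of four matched for systolic pressure, with a concurrent vehicle control group. Oral dosing on two consecutive mornings, in water as solution or suspension at 0.1 mL/10 g. On day 2 rats were restrained at 30.0 ± 1.0 °C. Tail-cuff systolic pressure, four traces per rat, read at each hour. Per cent fall versus control; 1-tail t test, p ≤ 0.05.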

Data set [4] deals with Canis familiaris. The data set can be described thus: Percent inhibition of the pressor responses to 7.5 ug/kg iv phenylephrine in pentobarbital-anesthetized dogs for a dose of 10 mg/kg. It is filed as functional. The note with it: Canis lupus familiaris. The method, boiled down:
as §1

In data set [5] the target is T1, Adrenergic receptor alpha-2 (Rattus norvegicus, UniProt P22086+P19328+P22909).
T1 sequence (P22086 whole entry): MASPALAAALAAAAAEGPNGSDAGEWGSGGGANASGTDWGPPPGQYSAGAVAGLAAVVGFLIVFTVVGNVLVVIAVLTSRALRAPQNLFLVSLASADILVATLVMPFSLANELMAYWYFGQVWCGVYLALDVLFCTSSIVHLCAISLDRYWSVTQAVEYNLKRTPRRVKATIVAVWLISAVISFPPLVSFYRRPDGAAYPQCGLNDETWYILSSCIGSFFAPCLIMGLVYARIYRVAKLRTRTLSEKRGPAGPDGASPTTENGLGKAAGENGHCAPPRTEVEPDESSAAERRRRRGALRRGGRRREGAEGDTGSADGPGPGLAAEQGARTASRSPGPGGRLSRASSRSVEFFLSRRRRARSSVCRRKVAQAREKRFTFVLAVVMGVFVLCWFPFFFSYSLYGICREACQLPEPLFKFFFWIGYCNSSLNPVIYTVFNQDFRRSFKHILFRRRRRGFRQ
T1 sequence (P19328 whole entry): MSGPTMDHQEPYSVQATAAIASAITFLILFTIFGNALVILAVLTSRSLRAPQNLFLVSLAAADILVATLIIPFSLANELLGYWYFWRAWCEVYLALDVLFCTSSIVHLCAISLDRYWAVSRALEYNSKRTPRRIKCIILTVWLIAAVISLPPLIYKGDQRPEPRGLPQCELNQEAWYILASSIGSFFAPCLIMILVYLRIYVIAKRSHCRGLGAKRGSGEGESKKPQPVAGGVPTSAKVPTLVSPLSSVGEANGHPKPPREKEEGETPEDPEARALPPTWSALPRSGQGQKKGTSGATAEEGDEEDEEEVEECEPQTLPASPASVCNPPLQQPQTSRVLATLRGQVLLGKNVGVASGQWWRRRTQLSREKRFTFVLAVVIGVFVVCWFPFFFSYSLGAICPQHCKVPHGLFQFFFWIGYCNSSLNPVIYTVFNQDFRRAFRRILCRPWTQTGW
T1 sequence (P22909 whole entry): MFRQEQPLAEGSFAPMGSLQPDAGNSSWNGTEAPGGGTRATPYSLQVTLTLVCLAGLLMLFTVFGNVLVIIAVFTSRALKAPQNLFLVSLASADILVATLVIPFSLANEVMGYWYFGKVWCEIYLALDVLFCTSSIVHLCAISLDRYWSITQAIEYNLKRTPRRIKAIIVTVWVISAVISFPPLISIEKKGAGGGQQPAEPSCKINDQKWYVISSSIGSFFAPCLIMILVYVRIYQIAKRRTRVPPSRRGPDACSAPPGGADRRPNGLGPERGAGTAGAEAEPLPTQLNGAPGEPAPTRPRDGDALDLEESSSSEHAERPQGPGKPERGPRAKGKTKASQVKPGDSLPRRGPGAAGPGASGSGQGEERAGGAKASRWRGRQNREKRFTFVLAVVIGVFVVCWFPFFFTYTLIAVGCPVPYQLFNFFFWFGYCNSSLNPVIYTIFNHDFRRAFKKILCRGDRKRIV
Description: Antagonistic potency of compound for Alpha-2 adrenergic receptor. It is filed as functional.

For data set [6], the system named is Canis familiaris. The data set can be described thus: Change in mean arterial pressure in anesthetized dogs for a dose of 10 mg/kg. It is filed as functional, Canis lupus familiaris, Artery. Summed up: (§2)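 Dogs anesthetized with sodium pentobarbital (35 mg/kg iv), femoral artery cannulated for pressure, ECG-triggered heart rate, femoral vein for dosing. Rising iv doses were given 90 min apart, and each dose is the full dose, not cumulative. Value is the maximal mean arterial pressure change 10–15 min after each dose, two dogs per compound, ±3 mmHg. Saline served as control.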

In data set [7] the test system is Rattus norvegicus. Description: The antihypertensive activity as percentage fall in systolic blood pressure in spontaneously hypertensive rats after a period of 2 hr for a dose of 50 mg/kg po.
Data set [8] relates to Canis familiaris. The data set can be described thus: Percent inhibition of the pressor responses to 1 ug/kg iv Epinephrine in pentobarbital-anesthetized dogs for a dose of 0.1 mg/kg. It is filed as functional. The note with it: Canis lupus familiaris. The method, boiled down: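 Dogs anesthetized with sodium pentobarbital 35 mg/kg iv; femoral artery cannulated for blood pressure, femoral vein for dosing. Epinephrine 1 μg/kg iv given at about 10-min intervals before and after increasing test doses. Test doses given iv at 90-min intervals. Result is per cent inhibition of the pressor response.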

In data set [9] the test system is Rattus norvegicus. Description: The antihypertensive activity as percentage fall in systolic blood pressure in spontaneously hypertensive rats after a period of 3 hr for a dose of 50 mg/kg po.
Data set [10] concerns Canis familiaris. Description: Percent inhibition of the pressor responses to 0.75 ug/kg iv norepinephrine in pentobarbital-anesthetized dogs for a dose of 1 mg/kg. Type of data set: functional. As to conditions: Canis lupus familiaris. The method, boiled down: as §1
The test system of data set [11] is Canis familiaris. The data set can be described thus: Change in mean arterial pressure in anesthetized dogs for a dose of 3.16 mg/kg. Type of data set: functional, Canis lupus familiaris, Artery. The method, boiled down:
as §2

Data set [12] concerns Canis familiaris. The data set can be described thus: Percent inhibition of the pressor responses to 0.75 ug/kg iv norepinephrine in pentobarbital-anesthetized dogs for a dose of 0.316 mg/kg. Type of data set: functional. The note with it: Canis lupus familiaris. Summed up: as §1
In data set [13] the test system is Rattus norvegicus. Description: The antihypertensive activity as percentage fall in systolic blood pressure in spontaneously hypertensive rats after a period of 3 hr for a dose of 25 mg/kg po. It is filed as functional, Artery. Summed up:
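Male Okamoto-Aoki SHR, trained, in groups of four matched for mean systolic pressure; one group per run received water vehicle. Oral dosing in water (0.1 mL per 10 g) on two consecutive mornings. After the day-2 dose, rats were restrained at 30.0 ± 1.0 °C. Systolic pressure was read by tail cuff (inflated to 300 mmHg, first pulse) at 1–4 h. % fall is versus the untreated control group, by 1-tail t test (p ≤ 0.05).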

For data set [14], the system named is Canis familiaris. The data set can be described thus: Percent inhibition of the pressor responses to 0.75 ug/kg iv norepinephrine in pentobarbital-anesthetized dogs for a dose of 3.16 mg/kg. It is filed as functional. As to conditions: Canis lupus familiaris. The method, boiled down:
as §1

On to `O=C1NCC2(CCN(CCc3c[nH]c4ccccc34)CC2)O1`, for which testing at 1 mg/kg in the data set with Canis familiaris [1] gave an inhibition in vivo of 84%. Further, the pH-dependent lipophilicity (logD) in data set [2] is 1.45. For the same compound, the “Decrease in blood pressure” value was determined as 14% with Rattus norvegicus [3], 10% in the data set on Rattus norvegicus [7] and 8% with Rattus norvegicus [9]. Besides, 10 mg/kg produced 100% inhibition in vivo with Canis familiaris [4]. Also, in data set [5], the pA2 is under 5. Further, the MAP in the data set on Canis familiaris [6] is -6 mmHg. Besides, in the data set on Canis familiaris [8], the inhibition in vivo at 0.1 mg/kg was over 100%.
In the case of `CN1CC2(CCN(CC(O)C3COc4ccccc4O3)CC2)OC1=O` (configuration not stated), the inhibition in vivo at 1 mg/kg with Canis familiaris [1] was 44%; with Canis familiaris [10] it was 60%. The compound further came in with a logD in data set [2] of 1.43. The compound further displayed a pA2 in data set [5] of 6.4. Further, the MAP in the data set on Canis familiaris [11] is -18 mmHg. In the data set with Canis familiaris [12], this compound returned an inhibition in vivo at 0.316 mg/kg of 41%. For the same compound, in the data set on Rattus norvegicus [13], the “Decrease in blood pressure” value is 15%. In addition, in the data set with Canis familiaris [14], at 3.16 mg/kg the inhibition in vivo was 69%.
